We go through 8 molecules from ChEMBL document CHEMBL1799918, “Growth inhibitory activities of oxyprenylated and non-prenylated naturally occurring phenylpropanoids in cancer cell lines” (Bioorg Med Chem Lett, 2011).

Experiment [1] is described as follows: Induction of human U373 cell death assessed as morphological changes at MTT assay-related IC50 after 72 hrs by quantitative video microscopy. The format is functional, U-373MG ATCC.
A short description of experiment [2]: Cytotoxicity against human U373 cells assessed as growth inhibition at MTT assay-related IC50 by quantitative video microscopy relative to control. The format is functional, U-373MG ATCC.
Experiment [3] deals with LoVo. As to the kind of experiment: Cytotoxicity against human LoVo cells after 72 hrs by MTT assay. The format is functional, cell-based. In outline:
(§1)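 MTT colorimetric assay on human cancer cell lines; IC50 growth inhibitory concentration determined in vitro for each compound.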

Experiment [4] in a line: Cytotoxicity against human U373 cells after 72 hrs by MTT assay. The format is functional, cell-based, U-373MG ATCC. To be noted: U373 MG. In short, it runs like this:
as §1

The test system of experiment [5] is PC-3. As to the kind of experiment: Cytotoxicity against human PC3 cells after 72 hrs by MTT assay. To be noted: PC-3, 72 h. The format is functional, cell-based. In short, it runs like this: as §1
Experiment [6] relates to SK-MEL-28. Kind of experiment: Cytotoxicity against human SK-MEL-28 cells after 72 hrs by MTT assay. The format is functional, cell-based. To be noted: SK-MEL-28, 72 h. In short, it runs like this: as §1
Experiment [7] concerns A549. Kind of experiment: Cytotoxicity against human A549 cells after 72 hrs by MTT assay. To be noted: A549, 72 h. The format is functional, cell-based. In outline: as §1
Experiment [8] in a line: Cytotoxicity against human OE21 cells after 72 hrs by MTT assay. To be noted: OE21, 72 h. The format is functional, cell-based. In outline:
as §1

The nature of experiment [9]: Cytostatic activity against human U373 cells assessed as growth inhibition at MTT assay-related IC50 by quantitative video microscopy relative to control. The format is functional, U-373MG ATCC.

Where only a bound is given, the exact number is not on record here.

For the molecule `COc1c(OCC=C(C)C)ccc2ccc(=O)oc12` [LACINARTIN], the Activity in experiment [1] is recorded as 37%. Further, in experiment [2], the “growth inhibition (GI)” value turned out to be 80%. Also, the IC50 in experiment [3] is 40 µM; in [4], 70 µM; in [5], 46 µM; in [6], > 100 µM; in [7] it was 95 µM; in experiment [8] it was > 100 µM.

In the case of `CC(=O)c1c(O)cc(OC/C=C(\C)CC/C=C(\C)CCC=C(C)C)cc1O`, the Activity in experiment [1] worked out at 42%. Further, in [2], the “growth inhibition (GI)” value was found to be 70%. Moreover, the IC50 in experiment [3] came out at 32 µM; in [4], 33 µM; in [5], 38 µM; in experiment [6], 33 µM; in experiment [7], 26 µM; in experiment [8], 18 µM.

Take `CC(C)=CCOc1cc(O)c2c(c1)C(=O)c1cc(C)cc(O)c1C2=O` [MADAGASCIN]: in [1], the Activity is recorded as 95%. Further, the “growth inhibition (GI)” value in experiment [2] was 80%. Also, the IC50 in experiment [3] is 8 µM; in experiment [4], 5 µM; in experiment [5], 6 µM; in experiment [6], 7 µM; in [7], 20 µM; in experiment [8], 10 µM.

On to `COc1cc(/C=C/CO)ccc1O` [CONIFERYL ALCOHOL], for which the Activity in experiment [1] is on record as 26%. Further, in experiment [2], the “growth inhibition (GI)” value worked out at 80%. In addition, the IC50 in [3] is 64 µM; in experiment [4] it was 97 µM; in experiment [5] it was 84 µM; in [6] it was > 100 µM; in experiment [7] it was 85 µM; in [8], 60 µM.

With `O=C(/C=C/c1ccc(O)cc1)c1ccc(O)cc1O` [ISOLIQUIRITIGENIN], in experiment [1], the Activity was 7%. The “growth inhibition (GI)” value in experiment [9] turned out to be 60%. The IC50 in experiment [3] amounted to 57 µM; in [4] it was 68 µM; in experiment [5], 99 µM; in experiment [6] it was 75 µM; in experiment [7], 85 µM; in experiment [8], 48 µM.

Regarding `COc1cc(/C=C/C=O)ccc1O` [CONIFERYL ALDEHYDE], in experiment [1], the Activity came to 13%. Further, the “growth inhibition (GI)” value in experiment [9] was determined as 50%. Further, the IC50 in experiment [3] is 23 µM; in experiment [4], 28 µM; in [5], 35 µM; in experiment [6], 33 µM; in experiment [7] it was 59 µM; in experiment [8], 29 µM.

On to `CC(=O)c1c(O)cc(OC/C=C(\C)CCC=C(C)C)cc1O`, for which the Activity in experiment [1] is 15%. For the same molecule, in [2], the “growth inhibition (GI)” value is listed as 80%. The IC50 was determined as 35 µM in experiment [3]; 29 µM in experiment [4]; 48 µM in experiment [5]; 40 µM in experiment [6]; 34 µM in experiment [7]; 34 µM in experiment [8].

Take `COc1cc(/C=C/C=O)cc(OC)c1O`: in [1], the Activity stood at 2%. In addition, the “growth inhibition (GI)” value in experiment [9] came to 50%. The IC50 was 33 µM in experiment [3]; 56 µM in experiment [4]; 63 µM in experiment [5]; 66 µM in experiment [6]; > 100 µM in experiment [7]; 39 µM in experiment [8].
